Test results from ChEMBL document CHEMBL2396655, “Design, synthesis, and biological evaluation of (E)-N-aryl-2-arylethenesulfonamide analogues as potent and orally bioavailable microtubule-targeted anticancer agents” (J Med Chem, 2013).

Columns and labels:
K562 = experiment: Cytotoxicity against human K562 cells after 96 hrs by trypan blue exclusion assay; assay type: functional, cell-based; conditions: for IC50: K562, 96 h
Procedure, shortened: (§1)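 Cells were grown in DMEM or RPMI with 10% FBS and plated at 2.5×10⁴ cells/well in 12-well dishes. Compounds were added 24 h later at various concentrations. After 96 h, viable cells were counted by trypan blue exclusion from duplicate wells. Results are the mean of two independent experiments.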

DU-145 = experiment: Cytotoxicity against human DU145 cells after 96 hrs by trypan blue exclusion assay; assay type: functional, cell-based; conditions: for IC50: DU-145, 96 h; procedure, shortened: as §1

Compound: COc1ccc(/C=C/S(=O)(=O)Nc2c(OC)cc(OC)cc2OC)cc1
- Activity (K562): Dose-dependent effect
- IC50 (K562): 2.5 µM
- Activity (DU-145): Dose-dependent effect
- IC50 (DU-145): 7.5 µM

Compound: COc1ccc(/C=C/S(=O)(=O)Nc2ccc(F)cc2)cc1
- Activity (K562): Dose-dependent effect
- IC50 (K562): 10 µM
- Activity (DU-145): Dose-dependent effect
- IC50 (DU-145): 10 µM

Compound: O=S(=O)(/C=C/c1ccc(Br)cc1)Nc1ccc(F)cc1
- Activity (K562): Dose-dependent effect
- IC50 (K562): 10 µM
- Activity (DU-145): Dose-dependent effect
- IC50 (DU-145): 10 µM

Compound: COC(=O)C(Nc1cc(NS(=O)(=O)/C=C/c2c(OC)cc(OC)cc2OC)ccc1OC)c1ccc(Br)cc1 (stereo unspecified)
- Activity (K562): Dose-dependent effect
- IC50 (K562): 1 µM
- Activity (DU-145): Dose-dependent effect
- IC50 (DU-145): 7.5 µM

Compound: COC(=O)C(Nc1cc(NS(=O)(=O)/C=C/c2c(OC)cc(OC)cc2OC)ccc1OC)c1ccc(Cl)cc1 (stereo unspecified)
- Activity (K562): Dose-dependent effect
- IC50 (K562): 2.5 µM
- Activity (DU-145): Dose-dependent effect
- IC50 (DU-145): 5 µM

Compound: COc1ccc(NS(=O)(=O)/C=C/c2c(F)c(F)c(F)c(F)c2F)cc1N
- Activity (K562): Dose-dependent effect
- IC50 (K562): 75 µM
- Activity (DU-145): Dose-dependent effect
- IC50 (DU-145): 75 µM

Compound: COc1ccc(NS(=O)(=O)/C=C/c2c(F)c(F)c(F)c(F)c2F)cc1F
- Activity (K562): Dose-dependent effect
- IC50 (K562): 10 µM
- Activity (DU-145): Dose-dependent effect
- IC50 (DU-145): 10 µM

Compound: COC(=O)C(C)Nc1cc(NS(=O)(=O)/C=C/c2c(OC)cc(OC)cc2OC)ccc1OC (stereo unspecified)
- Activity (K562): Dose-dependent effect
- IC50 (K562): 0.3 µM
- Activity (DU-145): Dose-dependent effect
- IC50 (DU-145): 0.1 µM

Compound: COc1ccc(NS(=O)(=O)/C=C/c2ccccc2OC)cc1
- Activity (K562): Dose-dependent effect
- IC50 (K562): 5 µM
- Activity (DU-145): Dose-dependent effect
- IC50 (DU-145): 5 µM

Compound: O=S(=O)(/C=C/c1ccccc1)Nc1ccccc1
- Activity (K562): Dose-dependent effect
- IC50 (K562): 10 µM
- Activity (DU-145): Dose-dependent effect
- IC50 (DU-145): 10 µM

Compound: COc1ccc(NS(=O)(=O)/C=C/c2c(OC)cc(OCCCC(=O)O)cc2OC)cc1N
- Activity (K562): Dose-dependent effect
- IC50 (K562): 10 µM
- Activity (DU-145): Dose-dependent effect
- IC50 (DU-145): 10 µM

Compound: COc1cc(OC)c(/C=C/S(=O)(=O)Nc2ccc(OC)c([N+](=O)[O-])c2)c(OC)c1
- Activity (K562): Dose-dependent effect
- IC50 (K562): 1 µM
- Activity (DU-145): Dose-dependent effect
- IC50 (DU-145): 2.5 µM

Compound: COc1ccc(/C=C/S(=O)(=O)Nc2c(F)c(F)c(F)c(F)c2F)cc1N
- Activity (K562): Dose-dependent effect
- IC50 (K562): 35 µM
- Activity (DU-145): Dose-dependent effect
- IC50 (DU-145): 35 µM

Compound: COc1ccc(NS(=O)(=O)/C=C/c2c(F)cc(F)cc2F)cc1
- Activity (K562): Dose-dependent effect
- IC50 (K562): 15 µM
- Activity (DU-145): Dose-dependent effect
- IC50 (DU-145): 75 µM

Compound: COc1ccc(NS(=O)(=O)/C=C/c2c(F)c(F)c(F)c(F)c2F)cc1[N+](=O)[O-]
- Activity (K562): Dose-dependent effect
- IC50 (K562): 100 µM
- Activity (DU-145): Dose-dependent effect
- IC50 (DU-145): 100 µM

Compound: COc1ccc(NS(=O)(=O)/C=C/c2cc(OC)c(OC)c(OC)c2)cc1N
- Activity (K562): Dose-dependent effect
- IC50 (K562): 15 µM
- Activity (DU-145): Dose-dependent effect
- IC50 (DU-145): 35 µM

Compound: COc1cc(OC)c(/C=C/S(=O)(=O)Nc2cc([N+](=O)[O-])c(OC)c([N+](=O)[O-])c2)c(OC)c1
- Activity (K562): Dose-dependent effect
- IC50 (K562): 10 µM
- Activity (DU-145): Dose-dependent effect
- IC50 (DU-145): 10 µM

Compound: COC(=O)C(C)(C)Nc1cc(NS(=O)(=O)/C=C/c2c(OC)cc(OC)cc2OC)ccc1OC
- Activity (K562): Dose-dependent effect
- IC50 (K562): 0.3 µM
- Activity (DU-145): Dose-dependent effect
- IC50 (DU-145): 0.2 µM

Compound: O=S(=O)(/C=C/c1ccccc1)Nc1ccc(Cl)cc1
- Activity (K562): Dose-dependent effect
- IC50 (K562): 20 µM
- Activity (DU-145): Dose-dependent effect
- IC50 (DU-145): 20 µM
